Assay results reported in ChEMBL document CHEMBL2424615, “Design, synthesis, and characterization of novel tetrahydropyran-based bacterial topoisomerase inhibitors with potent anti-gram-positive activity” (J Med Chem, 2013).
pIC50: −log10 of the molar value.

Key:
DNA gyrase = DNA gyrase (Staphylococcus aureus, UniProt P0A0K8+P20831); experiment: Inhibition of wild type Staphylococcus aureus DNA gyrase subunit 2GyrA/2GyrB assessed as pBR322 supercoiling after 1 hr; type: protein-complex assay
Escherichia coli = experiment: Antibacterial activity against wild type Escherichia coli ATCC 25922 assessed as growth inhibition by broth microdilution method; type: functional
Pseudomonas aeruginosa = experiment: Antibacterial activity against wild type Pseudomonas aeruginosa ATCC 27853 assessed as growth inhibition by broth microdilution method; type: functional
Streptococcus pneumoniae = experiment: Antibacterial activity against wild type Streptococcus pneumoniae ATCC 49619 assessed as growth inhibition by broth microdilution method; type: functional
Enterococcus faecium = experiment: Antibacterial activity against vancomycin-resistant Enterococcus faecium A-949 assessed as growth inhibition by broth microdilution method; type: functional
Staphylococcus aureus [1] = experiment: Antibacterial activity against NXL-101-resistant Staphylococcus aureus harboring DNA gyrase D83N mutant assessed as growth inhibition by broth microdilution method; type: functional
Staphylococcus aureus [2] = experiment: Antibacterial activity against methicillin and quinolone-resistant Staphylococcus aureus A-798 assessed as growth inhibition by broth microdilution method; type: functional
Staphylococcus aureus [3] = experiment: Antibacterial activity against wild type Staphylococcus aureus ATCC 29213 assessed as growth inhibition by broth microdilution method; type: functional
[4] = Inhibition of wild type Escherichia coli ATCC 25922 DNA gyrase subunit 2GyrA/2GyrB assessed as pBR322 supercoiling after 1 hr
DNA gyrase subunit A [5] = target: DNA gyrase subunit A (Staphylococcus aureus, UniProt P20831, D83N); experiment: Inhibition of NXL-101-resistant Staphylococcus aureus DNA gyrase D83N mutant assessed as pBR322 supercoiling after 1 hr
DNA gyrase subunit A [6] = target: DNA gyrase subunit A (Staphylococcus aureus, UniProt P20831, S84L); experiment: Inhibition of quinolone-resistant Staphylococcus aureus A-798 DNA gyrase S84L mutant assessed as pBR322 supercoiling after 1 hr
[7] = Inhibition of wild type Escherichia coli ATCC 25922 DNA topoisomerase-4 subunit 2ParC/2ParE assessed as pBR322 relaxation after 1 hr
Topoisomerase IV = Topoisomerase IV (Staphylococcus aureus, UniProt P0C1S7+P0C1U9); experiment: Inhibition of wild type Staphylococcus aureus ATCC 29213 topoisomerase-4 subunit 2GrlA/2GrlB assessed as pBR322 relaxation after 1 hr; type: protein-complex assay
Staphylococcus aureus [8] = experiment: Spontaneous resistance frequency for Staphylococcus aureus ATCC 25923 at 4 times MIC to 16 times MIC after 48 hrs relative to NXL-101; type: functional
Procedure, shortened: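 Incubated 48 h at 37 °C. Frequency calculated as resistant colonies divided by viable bacteria plated, with the viable count taken on drug-free agar.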

hERG (KCNH2) = hERG (KCNH2) (Homo sapiens, UniProt Q12809); experiment: Inhibition of human ERG expressed in CHO cells at 10 uM after 3 mins by patch clamp assay relative to control; type: cell-based; conditions: CHO cells that express human ERG
Chain of hERG (KCNH2) (Q12809 whole entry): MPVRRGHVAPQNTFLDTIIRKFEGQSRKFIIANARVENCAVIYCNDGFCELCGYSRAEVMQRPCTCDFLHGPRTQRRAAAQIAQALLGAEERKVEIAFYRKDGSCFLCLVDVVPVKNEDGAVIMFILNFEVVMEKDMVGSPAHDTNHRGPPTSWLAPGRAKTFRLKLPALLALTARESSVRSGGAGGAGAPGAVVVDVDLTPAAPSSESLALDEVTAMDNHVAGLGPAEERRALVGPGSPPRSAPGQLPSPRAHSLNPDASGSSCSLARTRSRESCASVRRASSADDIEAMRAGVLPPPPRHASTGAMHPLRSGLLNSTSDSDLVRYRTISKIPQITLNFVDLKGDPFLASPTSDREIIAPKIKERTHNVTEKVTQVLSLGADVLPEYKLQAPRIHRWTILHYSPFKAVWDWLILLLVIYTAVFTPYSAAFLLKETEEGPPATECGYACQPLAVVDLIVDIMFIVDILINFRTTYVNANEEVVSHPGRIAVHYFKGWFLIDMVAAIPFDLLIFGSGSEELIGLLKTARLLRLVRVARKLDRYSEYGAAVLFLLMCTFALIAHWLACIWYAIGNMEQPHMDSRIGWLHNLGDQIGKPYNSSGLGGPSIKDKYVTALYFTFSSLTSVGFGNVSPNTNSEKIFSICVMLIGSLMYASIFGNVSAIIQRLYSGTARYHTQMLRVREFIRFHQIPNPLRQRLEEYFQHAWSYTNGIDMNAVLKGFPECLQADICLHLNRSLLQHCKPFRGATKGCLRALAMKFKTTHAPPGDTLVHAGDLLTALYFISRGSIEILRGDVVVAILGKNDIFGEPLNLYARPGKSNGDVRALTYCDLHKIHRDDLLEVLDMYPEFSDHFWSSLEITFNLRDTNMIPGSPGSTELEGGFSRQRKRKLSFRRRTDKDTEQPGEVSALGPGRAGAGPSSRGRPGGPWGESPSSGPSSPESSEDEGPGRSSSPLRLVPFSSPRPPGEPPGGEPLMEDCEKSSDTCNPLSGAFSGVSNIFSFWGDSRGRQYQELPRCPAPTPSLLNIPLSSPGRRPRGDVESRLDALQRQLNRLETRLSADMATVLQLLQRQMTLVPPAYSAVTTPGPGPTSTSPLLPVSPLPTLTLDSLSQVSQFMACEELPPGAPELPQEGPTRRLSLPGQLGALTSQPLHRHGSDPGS

Staphylococcus aureus [9] = experiment: Antibacterial activity against NXL-101-resistant Staphylococcus aureus A-234 harboring DNA gyrase subunit A D83N mutant assessed as growth inhibition by broth microdilution method; type: functional
Rattus norvegicus = experiment: Unbound clearance in Wistar rat at 1 mg/kg, iv administered as bolus dose and 10 mg/kg, po; type: ADME, organism-based; conditions: in vivo
Procedure, shortened: (§1)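 Male Wistar rats (n = 3) dosed by iv bolus (0.5 or 1 mg/kg) or orally (1 or 10 mg/kg); iv vehicles included pH 4.5 aqueous solution, 5% DMSO in water, or 10% PG/10% PEG400 in water pH 7; oral as pH 5.6 aqueous suspension or microsuspension in 7.5% modified gelatin. Blood sampled by preimplanted catheter over 24 h; plasma by LC-MS/MS, LOQ 1.5 ng/mL.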

[10] = Fraction unbound in Wistar rat plasma at 1 mg/kg, iv administered as bolus dose and 10 mg/kg, po; type: ADME, organism-based
[11] = Clearance in Wistar rat at 1 mg/kg, iv administered as bolus dose; type: ADME, organism-based; parameters: dose 1 mg/kg, route intravenous; conditions: in vivo; procedure, shortened: as §1
[12] = Intrinsic clearance in human liver microsomes at 1 uM; type: ADME, Microsome; conditions: read-out: CLH
[13] = Intrinsic clearance in rat liver microsomes at 1 uM; type: ADME, Microsome; conditions: read-out: CLH
[14] = Intrinsic clearance in mouse liver microsomes at 1 uM; type: ADME, Microsome; conditions: read-out: CLH
[15] = AUC in Wistar rat at 1 mg/kg, iv administered as bolus dose; type: ADME, organism-based; parameters: dose 1 mg/kg, route intravenous; conditions: plasma; procedure, shortened: as §1
[16] = Oral bioavailability in Wistar rat at 10 mg/kg; type: ADME, organism-based; conditions: in vivo; procedure, shortened: as §1
[17] = AUC in Wistar rat at 10 mg/kg, po; type: ADME, organism-based; parameters: dose 10 mg/kg, route oral; conditions: plasma; procedure, shortened: as §1
[18] = Half life in Wistar rat at 1 mg/kg, iv administered as bolus dose and 10 mg/kg, po; type: ADME, organism-based; conditions: in vivo; procedure, shortened: as §1
[19] = Volume of distribution at steady state in Wistar rat at 1 mg/kg, iv administered as bolus dose and 10 mg/kg, po; type: ADME, organism-based; conditions: in vivo, read-out: Vdss; procedure, shortened: as §1

SMILES | pIC50 (DNA gyrase) | MIC (Escherichia coli) [µg/mL] | MIC (Pseudomonas aeruginosa) [µg/mL] | MIC (Streptococcus pneumoniae) [µg/mL] | MIC (Enterococcus faecium) [µg/mL] | MIC (Staphylococcus aureus [1]) [µg/mL] | MIC (Staphylococcus aureus [2]) [µg/mL] | MIC (Staphylococcus aureus [3]) [µg/mL] | pIC50 [4] | pIC50 [7] | pIC50 (Topoisomerase IV) | inhibition at 0.05 h, 10 µM (hERG (KCNH2)) [%] | MIC (Staphylococcus aureus [9]) [µg/mL] | other results
COc1ccc2ncc(F)c([C@@H](O)CC[C@@H]3CCN(CCSc4cccs4)C[C@@H]3C(=O)O)c2c1 | 6.90 | > 8 | > 8 | 1 | 1 | > 8 | 0.25 | 0.125 | 4.49 | 5.70 | 3.89 |  |  | pIC50 (DNA gyrase subunit A [5]): 3.89; pIC50 (DNA gyrase subunit A [6]): 6.90
N#Cc1ccc2ccc(=O)n(CCN3CC[C@H](NCc4cc5c(cn4)OCCO5)[C@H](F)C3)c2c1 | 7.52 | 8 | > 8 | 0.25 | 0.5 | 1 | 0.015 | 0.015 | 5.10 | 6.90 | 5.10 |  |  | pIC50 (DNA gyrase subunit A [5]): 4.49; pIC50 (DNA gyrase subunit A [6]): 7.52
COc1ccc2ncc(F)c([C@@H](O)[C@H](O)[C@@H]3CC[C@@H](NCc4ccc5c(n4)NC(=O)CS5)CO3)c2n1 | 7.52 | 1 | > 8 | 0.06 |  |  |  | 0.03 | 6.30 | 7.52 | 6.30 | 54 | 0.25 | fold change (FC) (Staphylococcus aureus [8]): 10
COc1cnc2cccc([C@@H](O)[C@H](O)[C@@H]3CC[C@@H](NCc4ccc5c(n4)NC(=O)CS5)CO3)c2n1 | 7.52 | 2 | > 8 | 0.06 |  |  |  | 0.03 | 6.30 | 6.90 | 5.70 | 55 | 0.5 | CL free (Rattus norvegicus): 294 mL/min/kg; fraction unbound [10]: 0.18; clearance [11]: 53 mL/min/kg; microsomal CLint at 1 µM [12]: 45 µL/min/mg; microsomal CLint at 1 µM [13]: 92 µL/min/mg; microsomal CLint at 1 µM [14]: 39 µL/min/mg; AUC [15]: 313 ng·h/mL; bioavailability [16]: 26%; AUC [17]: 817 ng·h/mL; half-life [18]: 5.9 h; Vd [19]: 18 L/kg
COc1cnc2ccc(F)c([C@@H](O)[C@H](O)[C@@H]3CC[C@@H](NCc4cc5c(cn4)OCCO5)CO3)c2n1 | 6.90 | 8 | > 8 | 0.125 |  |  |  | ≤ 0.015 | 5.10 | 6.30 | 5.10 | 11 | 8 | 
COc1cnc2ccc(F)c([C@@H](O)[C@H](O)[C@@H]3CC[C@@H](NCc4cc5c(nn4)OCCS5)CO3)c2n1 | 6.90 | > 8 | > 8 | 0.125 |  |  |  | ≤ 0.015 | 5.10 | 5.70 | < 5.10 | 0 | 8 | 
COc1ccc2ncc(F)c([C@@H](O)[C@H](O)[C@@H]3CC[C@@H](NCc4cc5c(cn4)OCCO5)CO3)c2n1 | 7.52 | > 8 | > 8 | 0.03 |  |  |  | 0.03 | 5.10 | 6.90 | 5.10 | 10 | 2 | 
COc1ccc2ncc(F)c([C@@H](O)[C@H](O)[C@@H]3CC[C@@H](NCc4cc5c(nn4)OCCS5)CO3)c2n1 | 6.90 | > 8 | > 8 | 0.06 |  |  |  | ≤ 0.015 | 5.10 | 6.30 | 5.10 | 3 | 8 | 
COc1ccc2ncc(F)c([C@@H](O)[C@H](O)[C@@H]3CC[C@@H](NCc4cc5c(nn4)OCCO5)CO3)c2n1 | 6.90 | > 8 | > 8 | 0.5 |  |  |  | 0.125 | < 5.10 | 5.70 | < 5.10 | 7 | > 8 | 
COc1ccc2nccc(CC[C@@H]3CC[C@@H](NCc4ccc5c(n4)NC(=O)CS5)CO3)c2n1 | 7.52 | 1 | > 8 | 0.06 |  |  |  | 0.03 | 6.92 |  | 6.30 |  | 1 | clearance [11]: 36 mL/min/kg; microsomal CLint at 1 µM [12]: 347 µL/min/mg; microsomal CLint at 1 µM [13]: > 1250 µL/min/mg; microsomal CLint at 1 µM [14]: 954 µL/min/mg; AUC [15]: 463 ng·h/mL; bioavailability [16]: 29%; AUC [17]: 1320 ng·h/mL; half-life [18]: 1.2 h; Vd [19]: 3.2 L/kg
COc1ccc2nccc(NC(=O)[C@H]3CC[C@H](NCc4ccc5c(n4)NC(=O)CS5)CC3)c2n1 | 7.52 | 0.25 | 8 | 0.063 | 0.063 | 0.25 | 0.015 | 0.015 |  | 8.10 | 6.90 |  |  | pIC50 (DNA gyrase subunit A [5]): 5.10; pIC50 (DNA gyrase subunit A [6]): 8.10
O=c1ccc2ccc(F)c3c2n1CC3CN1CCC(NCc2cc3c(cn2)OCCO3)CC1 (configuration not stated) | 6.90 | 1 | > 8 | 0.015 | 0.06 | 1 | 0.015 | 0.015 |  | 6.30 | 5.70 |  |  | pIC50 (DNA gyrase subunit A [5]): 5.70; pIC50 (DNA gyrase subunit A [6]): 7.52
COc1ccc2nccc(C(O)C[C@@H]3CC[C@@H](NCc4ccc5c(n4)NC(=O)CS5)CO3)c2n1 (mixture of isomers) | > 7.52 | 1 | > 8 | 0.03 |  |  |  | 0.03 | 6.30 | > 7.52 | < 5.10 | 99 | 0.5 | 
O=C(O)c1cn(C2CC2)c2cc(N3CCNCC3)c(F)cc2c1=O [CIPROFLOXACIN] |  | 0.016 | 0.25 | 1 | > 8 | 0.25 | > 8 | 0.25 | 6.30 |  |  |  |  | 
